Test results: ChEMBL document CHEMBL2380300, “Identification of new peptide amides as selective cathepsin L inhibitors: the first step towards selective irreversible inhibitors?” (Bioorg Med Chem Lett, 2013)
Peptide text beside a SMILES is read from it. * marks the point of attachment. Cbz = O=C(OCc1ccccc1)*

Assays:
Homo sapiens [1] = species on record: Homo sapiens; assay: Selectivity ratio of Ka for recombinant cathepsin-L (unknown origin) to Ka for recombinant cathepsin-B (unknown origin)
Cathepsin B [2] = target: T1, Cathepsin B (Homo sapiens, UniProt P07858); assay: Irreversible inhibition of recombinant cathepsin-B (unknown origin) using Z-Arg-Arg-AMC as substrate
Procathepsin L [3] = target: T2, Procathepsin L (Homo sapiens, UniProt P07711); assay: Irreversible inhibition of recombinant cathepsin-L (unknown origin) using Z-Phe-Arg-AMC as substrate
Cathepsin B [4] = target: T1, Cathepsin B; assay: Inhibition of recombinant cathepsin-B (unknown origin) using Z-Arg-Arg-AMC as substrate by fluorescence assay
In short: (§1)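 Kinetic assay with recombinant enzyme. Peptide amide stock concentrations were set by amino-acid analysis. Ki was derived from at least three inhibitor concentrations, each measured in duplicate.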

Homo sapiens [5] = species on record: Homo sapiens; assay: Selectivity ratio of Ki for recombinant cathepsin-S (unknown origin) to Ki for recombinant cathepsin-L (unknown origin)
In short: (§2)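 FK = Ki(CatK)/Ki(CatL) and FS = Ki(CatS)/Ki(CatL). Each Ki comes from recombinant enzyme kinetics over a minimum of four inhibitor concentrations, each measured in duplicate.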

Homo sapiens [6] = species on record: Homo sapiens; assay: Selectivity ratio of Ki for recombinant cathepsin-B (unknown origin) to Ki for recombinant cathepsin-L (unknown origin)
In short: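 Selectivity factor FB = Ki(CatB)/Ki(CatL). Both Ki values come from kinetic runs with the recombinant enzymes, each using at least three inhibitor concentrations in duplicate.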

Cathepsin S = Cathepsin S (Homo sapiens, UniProt P25774); assay: Inhibition of recombinant cathepsin-S (unknown origin) using Z-Val-Arg-AMC as substrate by fluorescence assay
Cathepsin S, sequence (P25774 whole entry): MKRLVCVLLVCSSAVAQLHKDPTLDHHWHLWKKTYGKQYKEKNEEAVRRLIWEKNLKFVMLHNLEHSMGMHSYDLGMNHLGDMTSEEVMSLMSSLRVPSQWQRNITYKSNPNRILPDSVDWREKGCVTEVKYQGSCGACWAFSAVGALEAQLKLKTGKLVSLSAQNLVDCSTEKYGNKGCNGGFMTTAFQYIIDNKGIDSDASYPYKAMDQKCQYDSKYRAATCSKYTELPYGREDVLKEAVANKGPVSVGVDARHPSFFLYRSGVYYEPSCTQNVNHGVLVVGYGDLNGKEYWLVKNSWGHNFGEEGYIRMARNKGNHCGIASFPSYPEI
In short: (§3)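 Recombinant enzyme kinetics. Inhibitor stocks were quantified by amino-acid analysis. Ki was obtained from a minimum of four inhibitor concentrations, each run in duplicate.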

Procathepsin L [7] = target: T2, Procathepsin L; assay: Inhibition of recombinant cathepsin-L (unknown origin) using Z-Phe-Arg-AMC as substrate by fluorescence assay; in short: as §1
Homo sapiens [8] = species on record: Homo sapiens; assay: Selectivity ratio of Ki for recombinant cathepsin-K (unknown origin) to Ki for recombinant cathepsin-L (unknown origin); in short: as §2
Cathepsin K = target: T3, Cathepsin K (Homo sapiens, UniProt P43235); assay: Inhibition of recombinant cathepsin-K (unknown origin) using Z-Phe-Arg-AMC as substrate by fluorescence assay; in short: as §3
T3 sequence (P43235 whole entry): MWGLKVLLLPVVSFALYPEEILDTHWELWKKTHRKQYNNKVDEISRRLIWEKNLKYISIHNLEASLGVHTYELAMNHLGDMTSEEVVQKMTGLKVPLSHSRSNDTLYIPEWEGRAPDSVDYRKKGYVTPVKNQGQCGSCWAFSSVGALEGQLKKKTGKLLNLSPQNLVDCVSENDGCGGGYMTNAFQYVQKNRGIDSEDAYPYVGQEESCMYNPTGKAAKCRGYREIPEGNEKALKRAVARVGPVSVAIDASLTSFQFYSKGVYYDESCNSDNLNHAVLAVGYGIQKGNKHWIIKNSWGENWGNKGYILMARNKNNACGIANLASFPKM

Question: Cc1cccc(C)c1C(=O)OCC(=O)[C@H](CCCCN)NC(=O)[C@H](Cc1ccccc1)NC(=O)[C@H](Cc1c[nH]c2ccccc12)NC(=O)OCc1ccccc1 was tested. Which Ratio (Homo sapiens [1]) did it give?
Answer: 6.9

Question: What about the Ka (Cathepsin B [2]) of the same molecule?
Answer: 0.57 ×10⁵ /s/M

Question: What about the Ka (Procathepsin L [3]) of the same molecule?
Answer: 3.92 ×10⁵ /s/M

Question: How did the Ratio (Homo sapiens [1]) turn out when Cc1cccc(C)c1C(=O)OCC(=O)[C@H](CCCCN)NC(=O)[C@H](Cc1ccccc1)NC(=O)[C@H](CCCNC(=N)N)NC(=O)OCc1ccccc1 was run?
Answer: 11.5

Question: And the Ka (Cathepsin B [2])?
Answer: 0.76 ×10⁵ /s/M

Question: What about the Ka (Procathepsin L [3]) of the same molecule?
Answer: 8.75 ×10⁵ /s/M

Question: With Cc1cccc(C)c1C(=O)OCC(=O)[C@H](CCCCN)NC(=O)[C@H](Cc1ccccc1)NC(=O)[C@H](CCCCN)NC(=O)OCc1ccccc1 as the molecule, how does the Ratio (Homo sapiens [1]) read?
Answer: 0.3

Question: And the Ka (Cathepsin B [2])?
Answer: 8.22 ×10⁵ /s/M

Question: What about the Ka (Procathepsin L [3]) of the same molecule?
Answer: 2.52 ×10⁵ /s/M

Question: For Cc1cccc(C)c1C(=O)OCC(=O)[C@H](CCCCN)NC(=O)[C@H](Cc1ccccc1)NC(=O)OCc1ccccc1, which Ratio (Homo sapiens [1]) is on record?
Answer: 7.8

Question: What about the Ka (Cathepsin B [2]) of the same molecule?
Answer: 0.38 ×10⁵ /s/M

Question: And the Ka (Procathepsin L [3])?
Answer: 2.96 ×10⁵ /s/M

Question: What does the source list for NCCCC[C@H](NC(=O)[C@H](Cc1ccccc1)NC(=O)[C@H](CCCCN)NC(=O)OCc1ccccc1)C(N)=O (Cbz-Lys-Phe-Lys-NH2)?
Answer: Ki (Cathepsin B [4]): 1490 µM; Ratio Ki (Homo sapiens [5]): 46; Ratio Ki (Homo sapiens [6]): 1680; Ki (Cathepsin S): 41.1 µM; Ki (Procathepsin L [7]): 0.89 µM; Ratio Ki (Homo sapiens [8]): 319; Ki (Cathepsin K): 284 µM

Question: With Cc1cccc(C)c1C(=O)OCC(=O)[C@H](CCCCN)NC(=O)[C@H](Cc1ccccc1)NC(=O)[C@H](CC(C)C)NC(=O)OCc1ccccc1 as the molecule, how does the Ratio (Homo sapiens [1]) read?
Answer: 2

Question: And the Ka (Cathepsin B [2])?
Answer: 1.36 ×10⁵ /s/M

Question: And the Ka (Procathepsin L [3])?
Answer: 2.69 ×10⁵ /s/M

Question: Which Ki (Cathepsin B [4]) does the source give for NCCCC[C@H](NC(=O)[C@H](Cc1ccc(-c2cccs2)cc1)NC(=O)OCc1ccccc1)C(N)=O here?
Answer: 39 µM

Question: What about the Ratio Ki (Homo sapiens [5]) of the same molecule?
Answer: 233

Question: What about the Ratio Ki (Homo sapiens [6]) of the same molecule?
Answer: 325

Question: And the Ki (Cathepsin S)?
Answer: 28 µM

Question: What about the Ki (Procathepsin L [7]) of the same molecule?
Answer: 0.12 µM

Question: And the Ratio Ki (Homo sapiens [8])?
Answer: 200

Question: And the Ki (Cathepsin K)?
Answer: 24 µM
